Data as given in ChEMBL document CHEMBL1126989, “Synthesis and cytotoxicity of 1,6,7,8-substituted 2-(4'-substituted phenyl)-4-quinolones and related compounds: identification as antimitotic agents interacting with tubulin” (J Med Chem, 1993).
Values after ≈ are worked out from the molar mass of the structure shown.

Key:
[1] = molecular target: Tubulin beta chain (Bos taurus, UniProt Q6B856); assay: (§1) Inhibition of tubulin polymerization; format: functional
Outline: (§2)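 Bovine brain tubulin 1.0 mg/mL (10 μM) with 1.0 M repurified monosodium glutamate, 1.0 mM MgCl2, 4% DMSO and drug; preincubated 15 min at 37 °C, chilled, GTP added; turbidity at 350 nm after jump from 0 to 37 °C, followed 20 min.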

[2] = system: A549; assay: Cytotoxicity in vitro expressed as 50% reduction in cell number after a 3-day incubation, in human lung carcinoma A-549 cell line; format: functional, cell-based; details: A549, 72 h
Outline: (§3)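 Cell lines adapted to antibiotic-free RPMI-1640 with 10% fetal calf serum; ca. 1×10^5 cells per well, overnight stabilization, then serial dilutions added, quadruplicate per concentration; medium-only controls. After 3-4 days, MTT added and incubated overnight; formazan dissolved in DMSO, absorbance at 570 nm. EC50 calculated from two data points bracketing 50% growth inhibition. Actinomycin as positive control.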

[3] = system: L1210 (1565); assay: Cytotoxicity in vitro expressed as 50% reduction in cell number after a 3-day incubation, in murine leukemia L-1210 cell line; format: functional, cell-based; details: Mus musculus, 72 h; outline: as §3
[4] = system: KB; assay: Cytotoxicity in vitro expressed as 50% reduction in cell number after a 3-day incubation, in human epidermoid carcinoma KB cell line; format: functional, cell-based; details: 72 h; outline: as §3
[5] = system: P388; assay: Cytotoxicity in vitro expressed as 50% reduction in cell number after a 3-day incubation, in murine leukemia P-388 cell line; format: functional, cell-based; details: Mus musculus, P388, 72 h; outline: as §3
[6] = system: RPMI-7951; assay: Cytotoxicity in vitro expressed as 50% reduction in cell number after a 3-day incubation, in human melanoma RPMI-7951 cell line; format: functional, cell-based; details: RPMI-7951, 72 h; outline: as §3
[7] = system: HCT-8; assay: Cytotoxicity in vitro expressed as 50% reduction in cell number after a 3-day incubation, in human ileocecal carcinoma HCT-8 cell line; format: functional, cell-based; details: HCT-8, 72 h; outline: as §3
[8] = system: COLO 205; assay: Inhibition of in vitro cell growth which reduces cell growth to 50% of level at start of experiment in colon COLO-205 cell line; format: functional, Homo sapiens
Outline: (§4)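 NCI in vitro disease-oriented screen across about 60 human tumour cell lines. The value is the LC50-type level: the drug concentration that cuts cell number to 50% of the count at the start of the experiment. Values are averages of 2 assays.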

[9] = system: COLO 205; assay: Inhibition of in vitro cell growth which reduces cell growth to level at start of experiment in colon COLO-205 cell line; format: functional, Homo sapiens
[10] = system: HCC 2998; assay: Inhibition of in vitro cell growth which reduces cell growth to level at start of experiment in colon HCC2998 cell line; format: functional, Homo sapiens
[11] = system: HCC 2998; assay: Inhibition of in vitro cell growth which reduces cell growth to 50% of level at start of experiment in colon HCC2998 cell line; format: functional, Homo sapiens; outline: as §4
[12] = system: HT-29; assay: Inhibition of in vitro cell growth which reduces cell growth to 50% of level at start of experiment in colon HT-29 cell line; format: functional, Homo sapiens; outline: as §4
[13] = system: KM-20L2; assay: Inhibition of in vitro cell growth which reduces cell growth to 50% of level at start of experiment in colon KM-20L2 cell line; format: functional, Homo sapiens; outline: as §4
[14] = system: KM-20L2; assay: Inhibition of in vitro cell growth which reduces cell growth to level at start of experiment in colon KM-20L2 cell line; format: functional, Homo sapiens
[15] = system: SF-539; assay: Inhibition of in vitro cell growth which reduces cell growth to level at start of experiment in CNS SF-539 cell line; format: functional, Homo sapiens
[16] = system: SF-539; assay: Inhibition of in vitro cell growth which reduces cell growth to 50% of level at start of experiment in CNS SF-539 cell line; format: functional, Homo sapiens; outline: as §4
[17] = molecular target: T1, Tubulin (Bos taurus) (UniProt Q6B856+Q862L2+Q862F3); assay: Percentage inhibition of colchicine binding(10:1 ratio of inhibitor: colchicine); format: protein assay; details: concentration not given here
[18] = molecular target: T1, Tubulin (Bos taurus); assay: Percentage inhibition of colchicine binding(1:1 ratio of inhibitor: colchicine); format: protein assay; details: concentration not given here
[19] = system: HT-29; assay: Inhibition of in vitro cell growth which reduces cell growth to level at start of experiment in colon HT-29 cell line; format: functional, Homo sapiens
[20] = molecular target: Tubulin; assay: as §1; format: functional; outline: as §2

Chain of Tubulin beta chain (Q6B856 whole entry): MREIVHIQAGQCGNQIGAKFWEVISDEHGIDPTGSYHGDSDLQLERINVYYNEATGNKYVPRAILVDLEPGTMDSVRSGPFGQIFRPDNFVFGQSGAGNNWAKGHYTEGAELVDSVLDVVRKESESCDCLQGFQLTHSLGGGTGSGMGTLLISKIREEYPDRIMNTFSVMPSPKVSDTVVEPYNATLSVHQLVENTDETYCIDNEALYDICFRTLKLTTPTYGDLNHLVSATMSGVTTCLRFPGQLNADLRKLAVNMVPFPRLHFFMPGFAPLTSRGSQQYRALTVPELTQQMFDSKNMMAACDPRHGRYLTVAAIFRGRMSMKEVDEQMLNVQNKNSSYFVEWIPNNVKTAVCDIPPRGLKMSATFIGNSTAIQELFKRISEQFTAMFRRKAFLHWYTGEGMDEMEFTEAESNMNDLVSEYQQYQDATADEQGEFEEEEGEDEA

| IC50 [1] | Compound | EC50 [2] | EC50 [3] | EC50 [4] | EC50 [5] | EC50 [6] | EC50 [7] | other results |
| --- | --- | --- | --- | --- | --- | --- | --- | --- |
|  | Oc1cc(-c2ccccc2)nc2c(O)cccc12 | > 10 µg/mL | > 10 µg/mL | > 10 µg/mL | > 10 µg/mL | > 10 µg/mL | > 10 µg/mL |  |
|  | Cc1ccc2nc(-c3ccccc3)cc(O)c2c1 | 0.53 µg/mL (≈ 2.25 µM) | 0.72 µg/mL (≈ 3.06 µM) | 0.55 µg/mL (≈ 2.34 µM) | 0.49 µg/mL (≈ 2.08 µM) | 0.53 µg/mL (≈ 2.25 µM) | 0.9 µg/mL (≈ 3.83 µM) |  |
|  | CCCOc1cc(-c2ccccc2)nc2ccccc12 | > 10 µg/mL | > 10 µg/mL | 4.5 µg/mL (≈ 17.1 µM) | 6.9 µg/mL (≈ 26.2 µM) |  | > 10 µg/mL |  |
| 4.8 µM | COc1ccc2c(O)cc(-c3ccccc3)nc2c1 | 0.73 µg/mL (≈ 2.91 µM) | 0.57 µg/mL (≈ 2.27 µM) | 0.53 µg/mL (≈ 2.11 µM) | 0.67 µg/mL (≈ 2.67 µM) | 0.43 µg/mL (≈ 1.71 µM) | 4.86 µg/mL (≈ 19.3 µM) |  |
| 11 µM | Oc1cc(-c2ccccc2)nc2c(F)cccc12 | 0.61 µg/mL (≈ 2.55 µM) | 0.67 µg/mL (≈ 2.8 µM) | 0.53 µg/mL (≈ 2.22 µM) | 0.78 µg/mL (≈ 3.26 µM) | 0.38 µg/mL (≈ 1.59 µM) | 0.04 µg/mL (≈ 0.167 µM) |  |
|  | Oc1cc(-c2ccccc2)nc2cc(Cl)ccc12 | 2.89 µg/mL (≈ 11.3 µM) | < 0.1 µg/mL | < 0.1 µg/mL | < 0.1 µg/mL | < 0.1 µg/mL | 0.45 µg/mL (≈ 1.76 µM) |  |
|  | c1ccc(COc2cc(-c3ccccc3)nc3ccccc23)cc1 | > 10 µg/mL | > 10 µg/mL | 1.6 µg/mL (≈ 5.14 µM) | > 10 µg/mL |  | > 10 µg/mL |  |
| > 40 µM | Cn1c(-c2ccccc2)cc(=O)c2ccccc21 | > 10 µg/mL | > 10 µg/mL | > 10 µg/mL | > 10 µg/mL | > 10 µg/mL | > 10 µg/mL |  |
|  | Oc1cc(-c2ccccc2)nc2ccccc12 | 0.5 µg/mL (≈ 2.26 µM) | 0.06 µg/mL (≈ 0.271 µM) | 0.09 µg/mL (≈ 0.407 µM) | 0.08 µg/mL (≈ 0.362 µM) | 0.37 µg/mL (≈ 1.67 µM) | 0.8 µg/mL (≈ 3.62 µM) | IC50 [20]: 7.3 µM |
|  | Cn1c(-c2ccc(O)cc2)cc(=O)c2ccccc21 | > 10 µg/mL | > 10 µg/mL | > 10 µg/mL | > 10 µg/mL | > 10 µg/mL | 5.71 µg/mL (≈ 22.7 µM) | IC50 [20]: > 40 µM |
|  | CC(C)Oc1cc(-c2ccccc2)nc2ccccc12 | > 10 µg/mL | > 10 µg/mL | 4.2 µg/mL (≈ 15.9 µM) | > 10 µg/mL |  | > 10 µg/mL |  |
| 16 µM | Oc1ccc2nc(-c3ccccc3)cc(O)c2c1 | 8.14 µg/mL (≈ 34.3 µM) | 0.83 µg/mL (≈ 3.5 µM) | 0.41 µg/mL (≈ 1.73 µM) | 2.86 µg/mL (≈ 12.1 µM) | 3.92 µg/mL (≈ 16.5 µM) | 7.75 µg/mL (≈ 32.7 µM) |  |

| Compound | IC50 [1] | EC50 [2] | EC50 [3] | EC50 [4] | EC50 [5] | EC50 [6] | EC50 [7] | other results |
| --- | --- | --- | --- | --- | --- | --- | --- | --- |
| COc1cc([C@@H]2c3cc4c(cc3[C@H](O)[C@H]3COC(=O)[C@H]23)OCO4)cc(OC)c1OC [PODOFILOX] | 1.3 µM |  |  |  |  |  |  |  |
| COc1ccc2nc(-c3ccccc3)cc(O)c2c1 | 2.7 µM | 0.19 µg/mL (≈ 0.756 µM) | 0.06 µg/mL (≈ 0.239 µM) | 0.08 µg/mL (≈ 0.318 µM) | 0.33 µg/mL (≈ 1.31 µM) | 0.36 µg/mL (≈ 1.43 µM) | 1 µg/mL (≈ 3.98 µM) | LC50 [8]: -4.4; TGI [9]: -6.1; TGI [10]: -6.2; LC50 [11]: >-4; LC50 [12]: >-4; LC50 [13]: -4.6; TGI [14]: -5.9; TGI [15]: -6.2; LC50 [16]: -4.4; inhibition [17]: 53%; inhibition [18]: 8%; TGI [19]: -6.1 |
